What was measured:
[1] = biological target: T1, Metabotropic glutamate receptor 4 (Rattus norvegicus, UniProt P31423); experiment: Agonist activity at rat recombinant mGluR4 expressed in BHK cells; format: functional, cell-based
Procedure, shortened: (§1)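 Group III functional read-out: cAMP formation measured in BHK cells expressing hmGluR7 or rmGluR4. EC50 reported in µM as means ± SEM of at least three independent experiments, each performed in triplicate.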

[2] = biological target: T1, Metabotropic glutamate receptor 4; experiment: Displacement of [3H]L-AP4 from rat recombinant mGluR4 expressed in BHK cells by SPA assay; format: cell-based
Procedure, shortened: (§2)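 Scintillation proximity binding assay on membranes of BHK cells expressing rmGluR4 or rmGluR8. Radioligand was [3H]-L-AP4 for rmGluR4 and [3H]-LY341495 for rmGluR8. Values are means ± SEM of at least three independent experiments performed in triplicate.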

[3] = biological target: Metabotropic glutamate receptor 1 (Rattus norvegicus, UniProt P23385); experiment: Activity at rat recombinant mGluR1 expressed in CHO cells assessed as intracellular calcium concentration; format: functional, cell-based
Chain of Metabotropic glutamate receptor 1 (P23385 whole entry): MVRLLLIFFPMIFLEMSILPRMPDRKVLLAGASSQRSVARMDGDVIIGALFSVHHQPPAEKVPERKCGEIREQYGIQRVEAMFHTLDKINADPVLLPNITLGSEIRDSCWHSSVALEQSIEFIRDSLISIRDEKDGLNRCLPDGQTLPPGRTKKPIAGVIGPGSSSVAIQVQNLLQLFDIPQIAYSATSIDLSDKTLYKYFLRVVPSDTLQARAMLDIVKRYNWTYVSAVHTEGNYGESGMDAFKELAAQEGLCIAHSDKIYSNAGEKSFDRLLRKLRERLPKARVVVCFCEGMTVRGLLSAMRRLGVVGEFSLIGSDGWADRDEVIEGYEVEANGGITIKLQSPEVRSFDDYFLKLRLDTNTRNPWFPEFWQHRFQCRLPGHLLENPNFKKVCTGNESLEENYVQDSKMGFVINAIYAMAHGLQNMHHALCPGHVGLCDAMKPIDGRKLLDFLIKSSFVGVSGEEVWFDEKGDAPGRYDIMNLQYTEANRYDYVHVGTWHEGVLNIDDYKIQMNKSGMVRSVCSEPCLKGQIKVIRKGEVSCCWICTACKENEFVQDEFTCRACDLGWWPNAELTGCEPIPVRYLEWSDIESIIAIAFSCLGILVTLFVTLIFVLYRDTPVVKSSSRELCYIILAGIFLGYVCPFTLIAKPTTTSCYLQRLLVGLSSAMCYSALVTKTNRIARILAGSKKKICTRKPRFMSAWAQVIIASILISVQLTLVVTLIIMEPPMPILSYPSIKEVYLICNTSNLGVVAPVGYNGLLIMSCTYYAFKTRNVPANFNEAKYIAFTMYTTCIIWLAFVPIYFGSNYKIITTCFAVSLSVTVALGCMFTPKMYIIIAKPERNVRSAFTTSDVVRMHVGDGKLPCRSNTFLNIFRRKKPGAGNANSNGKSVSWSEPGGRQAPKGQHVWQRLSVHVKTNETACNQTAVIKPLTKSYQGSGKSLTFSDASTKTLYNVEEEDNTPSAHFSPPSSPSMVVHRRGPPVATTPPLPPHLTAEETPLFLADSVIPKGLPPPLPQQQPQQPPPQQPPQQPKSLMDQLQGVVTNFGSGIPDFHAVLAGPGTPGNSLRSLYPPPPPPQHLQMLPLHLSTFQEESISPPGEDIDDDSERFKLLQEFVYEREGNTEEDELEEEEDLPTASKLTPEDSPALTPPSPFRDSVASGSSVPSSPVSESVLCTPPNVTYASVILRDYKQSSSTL

[4] = biological target: Metabotropic glutamate receptor 2 (Homo sapiens, UniProt Q14416); experiment: Activity at human recombinant mGluR2 expressed in BHK cells assessed as stimulation of [35S]GTP-gamma-S binding; format: functional, cell-based
Chain of Metabotropic glutamate receptor 2 (Q14416 whole entry): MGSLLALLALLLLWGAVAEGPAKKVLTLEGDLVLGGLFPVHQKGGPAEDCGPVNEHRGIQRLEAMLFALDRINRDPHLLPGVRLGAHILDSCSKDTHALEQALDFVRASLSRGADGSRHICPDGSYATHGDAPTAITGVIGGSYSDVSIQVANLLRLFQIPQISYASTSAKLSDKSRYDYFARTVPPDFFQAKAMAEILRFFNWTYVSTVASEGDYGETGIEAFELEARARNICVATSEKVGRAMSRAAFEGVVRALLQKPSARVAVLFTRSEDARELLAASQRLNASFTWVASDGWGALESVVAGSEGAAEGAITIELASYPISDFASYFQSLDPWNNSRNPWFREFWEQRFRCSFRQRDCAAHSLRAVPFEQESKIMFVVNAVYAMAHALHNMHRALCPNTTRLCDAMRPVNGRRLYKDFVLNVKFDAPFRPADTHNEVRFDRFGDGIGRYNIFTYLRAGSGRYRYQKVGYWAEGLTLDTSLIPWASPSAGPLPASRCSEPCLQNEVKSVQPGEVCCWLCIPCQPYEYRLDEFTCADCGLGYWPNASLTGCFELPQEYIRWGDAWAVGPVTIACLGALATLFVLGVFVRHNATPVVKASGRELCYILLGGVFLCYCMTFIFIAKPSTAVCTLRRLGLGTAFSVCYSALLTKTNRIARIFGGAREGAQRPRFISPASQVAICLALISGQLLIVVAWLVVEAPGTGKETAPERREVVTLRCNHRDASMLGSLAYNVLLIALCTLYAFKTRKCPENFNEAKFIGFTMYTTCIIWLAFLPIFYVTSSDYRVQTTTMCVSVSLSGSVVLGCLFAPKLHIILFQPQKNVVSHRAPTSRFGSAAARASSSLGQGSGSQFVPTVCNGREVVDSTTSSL

[5] = biological target: Metabotropic glutamate receptor 5 (Rattus norvegicus, UniProt P31424); experiment: Activity at rat recombinant mGluR5 expressed in CHO cells assessed as intracellular calcium concentration; format: functional, cell-based
Chain of Metabotropic glutamate receptor 5 (P31424 whole entry): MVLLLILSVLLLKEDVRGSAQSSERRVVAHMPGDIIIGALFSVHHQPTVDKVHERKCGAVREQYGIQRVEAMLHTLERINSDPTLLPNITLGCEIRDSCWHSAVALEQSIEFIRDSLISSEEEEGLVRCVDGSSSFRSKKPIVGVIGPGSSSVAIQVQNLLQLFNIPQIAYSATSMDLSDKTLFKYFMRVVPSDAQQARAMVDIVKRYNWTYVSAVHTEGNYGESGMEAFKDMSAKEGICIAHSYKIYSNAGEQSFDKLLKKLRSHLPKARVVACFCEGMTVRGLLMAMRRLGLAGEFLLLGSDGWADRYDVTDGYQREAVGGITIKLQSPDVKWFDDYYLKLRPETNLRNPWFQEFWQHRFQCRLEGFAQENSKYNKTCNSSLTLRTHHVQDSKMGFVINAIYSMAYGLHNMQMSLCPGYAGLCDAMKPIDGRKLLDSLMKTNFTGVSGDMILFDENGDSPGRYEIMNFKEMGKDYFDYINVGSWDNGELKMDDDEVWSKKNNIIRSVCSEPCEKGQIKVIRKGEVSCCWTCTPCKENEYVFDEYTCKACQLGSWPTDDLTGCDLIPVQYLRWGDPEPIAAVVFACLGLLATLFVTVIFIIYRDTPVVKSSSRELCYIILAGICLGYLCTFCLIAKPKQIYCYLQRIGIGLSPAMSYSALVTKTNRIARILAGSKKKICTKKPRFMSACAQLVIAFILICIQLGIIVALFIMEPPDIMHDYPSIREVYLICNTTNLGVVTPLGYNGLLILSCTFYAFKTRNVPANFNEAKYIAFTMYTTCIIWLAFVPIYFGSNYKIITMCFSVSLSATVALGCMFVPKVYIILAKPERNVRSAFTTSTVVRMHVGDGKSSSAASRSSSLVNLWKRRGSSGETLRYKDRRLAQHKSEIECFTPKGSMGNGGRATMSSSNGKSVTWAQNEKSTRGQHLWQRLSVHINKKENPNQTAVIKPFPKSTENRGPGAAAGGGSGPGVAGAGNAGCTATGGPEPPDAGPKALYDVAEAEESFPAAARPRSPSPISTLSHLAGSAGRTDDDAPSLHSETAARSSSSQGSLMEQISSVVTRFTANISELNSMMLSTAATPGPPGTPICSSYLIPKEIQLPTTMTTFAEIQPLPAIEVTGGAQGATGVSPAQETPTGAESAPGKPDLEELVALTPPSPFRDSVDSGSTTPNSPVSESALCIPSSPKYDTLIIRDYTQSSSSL

[6] = biological target: Metabotropic glutamate receptor 6 (Rattus norvegicus, UniProt P35349); experiment: Activity at rat recombinant mGluR6 expressed in CHO cells assessed as cAMP production; format: functional, cell-based
Procedure, shortened: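 rmGluR6 expressed in CHO cells. Potency was measured from cAMP formation, reported as EC50. Means ± SEM of at least three independent experiments, each in triplicate.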

[7] = biological target: Metabotropic glutamate receptor 7 (Homo sapiens, UniProt Q14831); experiment: Activity at human recombinant mGluR7 expressed in BHK cells assessed as cAMP production; format: functional, cell-based; procedure, shortened: as §1
Chain of Metabotropic glutamate receptor 7 (Q14831 whole entry): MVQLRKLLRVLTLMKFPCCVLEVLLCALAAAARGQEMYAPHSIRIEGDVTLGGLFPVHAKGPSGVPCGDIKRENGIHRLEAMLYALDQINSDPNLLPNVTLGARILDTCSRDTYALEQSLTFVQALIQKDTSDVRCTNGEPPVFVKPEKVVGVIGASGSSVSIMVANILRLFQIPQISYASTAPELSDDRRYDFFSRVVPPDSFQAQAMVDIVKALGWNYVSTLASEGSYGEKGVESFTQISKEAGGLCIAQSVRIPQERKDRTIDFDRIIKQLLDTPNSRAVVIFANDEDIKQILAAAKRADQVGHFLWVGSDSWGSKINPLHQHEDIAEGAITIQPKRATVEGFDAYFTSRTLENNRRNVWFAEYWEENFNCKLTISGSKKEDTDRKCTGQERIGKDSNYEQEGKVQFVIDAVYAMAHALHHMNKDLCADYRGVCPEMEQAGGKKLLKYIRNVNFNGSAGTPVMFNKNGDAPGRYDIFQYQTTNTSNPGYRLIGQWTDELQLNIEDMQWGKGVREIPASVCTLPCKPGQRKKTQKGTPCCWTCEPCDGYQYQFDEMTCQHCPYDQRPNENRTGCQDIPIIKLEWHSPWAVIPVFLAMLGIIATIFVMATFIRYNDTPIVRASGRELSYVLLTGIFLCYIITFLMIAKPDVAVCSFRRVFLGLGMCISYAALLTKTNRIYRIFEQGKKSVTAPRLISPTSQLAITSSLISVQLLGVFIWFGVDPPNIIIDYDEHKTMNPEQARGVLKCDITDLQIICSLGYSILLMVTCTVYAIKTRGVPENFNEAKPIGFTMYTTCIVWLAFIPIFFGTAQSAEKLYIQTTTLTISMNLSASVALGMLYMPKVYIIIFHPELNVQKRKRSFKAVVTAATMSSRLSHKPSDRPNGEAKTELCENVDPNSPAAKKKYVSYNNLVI

[8] = biological target: Metabotropic glutamate receptor 8 (Rattus norvegicus, UniProt P70579); experiment: Displacement of [3H]LY341495 from rat recombinant mGluR8 expressed in BHK cells by SPA assay; format: cell-based; procedure, shortened: as §2
Chain of Metabotropic glutamate receptor 8 (P70579 whole entry): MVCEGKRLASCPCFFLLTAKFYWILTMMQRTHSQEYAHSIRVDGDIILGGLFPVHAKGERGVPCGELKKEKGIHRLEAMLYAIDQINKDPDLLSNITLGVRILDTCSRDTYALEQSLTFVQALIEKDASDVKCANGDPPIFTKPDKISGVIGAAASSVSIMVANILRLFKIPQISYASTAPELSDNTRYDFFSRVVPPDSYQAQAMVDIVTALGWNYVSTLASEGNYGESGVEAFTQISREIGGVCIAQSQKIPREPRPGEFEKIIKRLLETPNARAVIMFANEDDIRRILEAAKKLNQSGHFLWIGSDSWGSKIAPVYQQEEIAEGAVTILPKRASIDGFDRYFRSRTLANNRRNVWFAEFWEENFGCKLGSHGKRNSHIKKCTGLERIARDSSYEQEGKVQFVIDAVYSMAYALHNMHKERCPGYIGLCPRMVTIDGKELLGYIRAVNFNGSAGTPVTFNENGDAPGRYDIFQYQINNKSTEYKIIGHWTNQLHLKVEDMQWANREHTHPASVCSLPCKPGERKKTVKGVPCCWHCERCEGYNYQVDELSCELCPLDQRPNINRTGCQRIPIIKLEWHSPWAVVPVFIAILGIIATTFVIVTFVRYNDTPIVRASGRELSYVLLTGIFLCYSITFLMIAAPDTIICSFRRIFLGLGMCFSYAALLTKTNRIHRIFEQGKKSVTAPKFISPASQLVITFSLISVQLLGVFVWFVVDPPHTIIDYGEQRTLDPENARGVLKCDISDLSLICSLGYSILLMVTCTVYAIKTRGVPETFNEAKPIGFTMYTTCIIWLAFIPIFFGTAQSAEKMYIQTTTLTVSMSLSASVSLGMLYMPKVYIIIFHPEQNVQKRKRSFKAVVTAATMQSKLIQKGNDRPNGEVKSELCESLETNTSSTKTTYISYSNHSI

Row | SMILES | EC50 [1] [µM] | Ki [2] [µM] | EC50 [3] [µM] | EC50 [4] [µM] | EC50 [5] [µM] | EC50 [6] [µM] | EC50 [7] [µM] | Ki [8] [µM]
1 | NC(C(=O)O)[C@@H]1[C@H](c2ccccc2)[C@H]1P(=O)(O)O (some centres not stated) | > 1000 | > 1000 | > 1000 | > 1000 | > 1000 | – | – | –
2 | NC(C(=O)O)[C@@H]1[C@@H](c2ccccc2)[C@H]1P(=O)(O)O (some centres not stated) | – | > 1000 | > 1000 | > 1000 | > 1000 | > 1000 | > 1000 | –
3 | NC(C(=O)O)[C@H]1[C@H](c2ccccc2)[C@@H]1P(=O)(O)O (some centres not stated) | 59 | 24 | > 1000 | > 1000 | > 1000 | 51 | > 1000 | 130
4 | NC(C(=O)O)[C@H]1[C@@H](c2ccccc2)[C@@H]1P(=O)(O)O (some centres not stated) | – | 630 | > 1000 | 320 | > 1000 | – | – | 190
5 | NC(C(=O)O)[C@H]1C[C@@H]1P(=O)(O)O (some centres not stated) | 9.4 | 7.4 | > 1000 | > 1000 | > 1000 | 13 | 700 | 63

From ChEMBL document CHEMBL1147898, “Synthesis and preliminary pharmacological evaluation of the four stereoisomers of (2S)-2-(2'-phosphono-3'-phenylcyclopropyl)glycine, the first class of 3'-substituted trans C1'-2'-2-(2'-phosphonocyclopropyl)glycines” (Bioorg Med Chem, 2007)
